Laboratory results published in ChEMBL document CHEMBL1671716, “Antimicrobial susceptibility patterns for recent clinical isolates of anaerobic bacteria in South Korea” (2010).
Values after ≈ are worked out from the molar mass of the structure shown.

Assays:
Eubacterium sp. [1] = assay: Antimicrobial activity against Eubacterium sp. assessed as percent susceptible isolates after 48 hrs by agar dilution method; assay type: functional
Procedure, shortened: (§1)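 CLSI agar dilution (M11-A7); inoculum 10^5 CFU applied by replicator; plates incubated anaerobically 48 h at 37°C. For piperacillin-tazobactam, tazobactam held constant at 4 μg/ml.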

Bacteroides ovatus [2] = assay: Antimicrobial activity against Bacteroides ovatus assessed as percent susceptible isolates after 48 hrs by agar dilution method; assay type: functional
Anaerococcus prevotii [3] = assay: Antimicrobial activity against Anaerococcus prevotii after 48 hrs by agar dilution method; assay type: functional
Procedure, shortened: (§2)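 MICs on clinical anaerobe isolates by the CLSI agar dilution method. Inoculum of 10^5 CFU applied with a Steers replicator. Plates incubated 48 h at 37°C in an anaerobic chamber.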

Schaalia odontolytica [4] = assay: Antimicrobial activity against Actinomyces odontolyticus assessed as percent resistant isolates after 48 hrs by agar dilution method; assay type: functional
Procedure, shortened: (§3)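 CLSI agar dilution on recent Korean clinical anaerobe isolates. Inoculum 10^5 CFU per spot by replicator. Plates incubated in an anaerobic chamber at 37°C for 48 h. For piperacillin plus tazobactam, tazobactam was held constant at 4 μg/ml. Resistance and susceptibility rates derived from MICs.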

[5] = system: Bifidobacterium adolescentis; assay: Antimicrobial activity against Bifidobacterium adolescentis assessed as percent resistant isolates after 48 hrs by agar dilution method; assay type: functional; procedure, shortened: as §3
Schaalia meyeri = assay: Antimicrobial activity against Actinomyces meyeri assessed as percent susceptible isolates after 48 hrs by agar dilution method; assay type: functional
Fusobacterium necrogenes = assay: Antimicrobial activity against Fusobacterium necrogenes after 48 hrs by agar dilution method; assay type: functional; procedure, shortened: as §1
Schaalia odontolytica [6] = assay: Antimicrobial activity against Actinomyces odontolyticus after 48 hrs by agar dilution method; assay type: functional; procedure, shortened: as §2
Bifidobacterium sp. [7] = assay: Antimicrobial activity against Bifidobacterium sp. assessed as percent resistant isolates after 48 hrs by agar dilution method; assay type: functional; procedure, shortened: as §3
Prevotella bivia = assay: Antimicrobial activity against Prevotella bivia assessed as percent resistant isolates after 48 hrs by agar dilution method; assay type: functional; procedure, shortened: as §3
Finegoldia magna [8] = assay: Antimicrobial activity against Finegoldia magna assessed as percent susceptible isolates after 48 hrs by agar dilution method; assay type: functional; procedure, shortened: as §1
Actinomyces israelii [9] = assay: Antimicrobial activity against Actinomyces israelii assessed as percent susceptible isolates after 48 hrs by agar dilution method; assay type: functional
[10] = system: Bacteroides thetaiotaomicron; assay: Antimicrobial activity against Bacteroides thetaiotaomicron after 48 hrs by agar dilution method; assay type: functional; procedure, shortened: as §2
Eubacterium sp. [11] = assay: Antimicrobial activity against Eubacterium sp. assessed as percent resistant isolates after 48 hrs by agar dilution method; assay type: functional; procedure, shortened: as §3
Anaerococcus prevotii [12] = assay: Antimicrobial activity against Anaerococcus prevotii assessed as percent susceptible isolates after 48 hrs by agar dilution method; assay type: functional
Finegoldia magna [13] = assay: Antimicrobial activity against Finegoldia magna assessed as percent resistant isolates after 48 hrs by agar dilution method; assay type: functional; procedure, shortened: as §3
Prevotella intermedia = assay: Antimicrobial activity against Prevotella intermedia assessed as percent resistant isolates after 48 hrs by agar dilution method; assay type: functional; procedure, shortened: as §3
Bifidobacterium sp. [14] = assay: Antimicrobial activity against Bifidobacterium sp. assessed as percent susceptible isolates after 48 hrs by agar dilution method; assay type: functional; procedure, shortened: as §1
Anaerococcus prevotii [15] = assay: Antimicrobial activity against Anaerococcus prevotii assessed as percent resistant isolates after 48 hrs by agar dilution method; assay type: functional; procedure, shortened: as §3
[16] = system: Parabacteroides distasonis; assay: Antimicrobial activity against Bacteroides distasonis assessed as percent resistant isolates after 48 hrs by agar dilution method; assay type: functional; procedure, shortened: as §3
[17] = system: Peptoniphilus asaccharolyticus; assay: Antimicrobial activity against Peptoniphilus asaccharolyticus assessed as percent susceptible isolates after 48 hrs by agar dilution method; assay type: functional; procedure, shortened: as §1
Actinomyces naeslundii [18] = assay: Antimicrobial activity against Actinomyces naeslundii assessed as percent susceptible isolates after 48 hrs by agar dilution method; assay type: functional
[19] = system: Bacteroides thetaiotaomicron; assay: Antimicrobial activity against Bacteroides thetaiotaomicron assessed as percent resistant isolates after 48 hrs by agar dilution method; assay type: functional; procedure, shortened: as §3
Hoylesella oralis [20] = assay: Antimicrobial activity against Prevotella oralis after 48 hrs by agar dilution method; assay type: functional; procedure, shortened: as §1
Fusobacterium varium = assay: Antimicrobial activity against Fusobacterium varium after 48 hrs by agar dilution method; assay type: functional; procedure, shortened: as §1
Bacteroides fragilis [21] = assay: Antimicrobial activity against Bacteroides fragilis after 48 hrs by agar dilution method; assay type: functional; procedure, shortened: as §2
Prevotella buccae [22] = assay: Antimicrobial activity against Prevotella buccae assessed as percent resistant isolates after 48 hrs by agar dilution method; assay type: functional, Segatella buccae; procedure, shortened: as §3
[23] = system: Bifidobacterium adolescentis; assay: Antimicrobial activity against Bifidobacterium adolescentis assessed as percent susceptible isolates after 48 hrs by agar dilution method; assay type: functional
[24] = system: Peptostreptococcus anaerobius; assay: Antimicrobial activity against Peptostreptococcus anaerobius after 48 hrs by agar dilution method; assay type: functional; procedure, shortened: as §1
Prevotella buccae [25] = assay: Antimicrobial activity against Prevotella buccae after 48 hrs by agar dilution method; assay type: functional; conditions: Segatella buccae; procedure, shortened: as §1
Phocaeicola vulgatus = assay: Antimicrobial activity against Bacteroides vulgatus assessed as percent resistant isolates after 48 hrs by agar dilution method; assay type: functional; procedure, shortened: as §3
Hoylesella oralis [26] = assay: Antimicrobial activity against Prevotella oralis assessed as percent susceptible isolates after 48 hrs by agar dilution method; assay type: functional
Procedure, shortened: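 CLSI agar dilution MIC testing of clinical isolates. 10^5 CFU spotted by replicator, plates incubated 48 h at 37°C in an anaerobic chamber. Susceptibility rates derived from the MICs.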

[27] = system: Peptoniphilus asaccharolyticus; assay: Antimicrobial activity against Peptoniphilus asaccharolyticus assessed as percent resistant isolates after 48 hrs by agar dilution method; assay type: functional; procedure, shortened: as §3
Clostridioides difficile [28] = assay: Antimicrobial activity against Clostridium difficile assessed as percent resistant isolates after 48 hrs by agar dilution method; assay type: functional
Bacteroides ovatus [29] = assay: Antimicrobial activity against Bacteroides ovatus assessed as percent resistant isolates after 48 hrs by agar dilution method; assay type: functional; procedure, shortened: as §3
Parvimonas micra = assay: Antimicrobial activity against Peptostreptococcus micros after 48 hrs by agar dilution method; assay type: functional; procedure, shortened: as §1
Fusobacterium nucleatum = assay: Antimicrobial activity against Fusobacterium nucleatum after 48 hrs by agar dilution method; assay type: functional; procedure, shortened: as §1
Bifidobacterium sp. [30] = assay: Antimicrobial activity against Bifidobacterium sp. after 48 hrs by agar dilution method; assay type: functional; procedure, shortened: as §2
Schaalia odontolytica [31] = assay: Antimicrobial activity against Actinomyces odontolyticus assessed as percent susceptible isolates after 48 hrs by agar dilution method; assay type: functional
Actinomyces israelii [32] = assay: Antimicrobial activity against Actinomyces israelii assessed as percent resistant isolates after 48 hrs by agar dilution method; assay type: functional; procedure, shortened: as §3
Bacteroides fragilis [33] = assay: Antimicrobial activity against Bacteroides fragilis assessed as percent susceptible isolates after 48 hrs by agar dilution method; assay type: functional
[34] = system: Peptostreptococcus anaerobius; assay: Antimicrobial activity against Peptostreptococcus anaerobius assessed as percent susceptible isolates after 48 hrs by agar dilution method; assay type: functional; procedure, shortened: as §3
Eggerthella lenta = assay: Antimicrobial activity against Eubacterium lentum after 48 hrs by agar dilution method; assay type: functional; procedure, shortened: as §1
Actinomyces naeslundii [35] = assay: Antimicrobial activity against Actinomyces naeslundii after 48 hrs by agar dilution method; assay type: functional; procedure, shortened: as §2
[36] = system: Porphyromonas asaccharolytica; assay: Antimicrobial activity against Porphyromonas asaccharolytica after 48 hrs by agar dilution method; assay type: functional; procedure, shortened: as §1
Bacteroides caccae = assay: Antimicrobial activity against Bacteroides caccae assessed as percent resistant isolates after 48 hrs by agar dilution method; assay type: functional; procedure, shortened: as §3
Clostridioides difficile [37] = assay: Antimicrobial activity against Clostridium difficile assessed as percent susceptible isolates after 48 hrs by agar dilution method; assay type: functional
[38] = system: Parabacteroides distasonis; assay: Antimicrobial activity against Bacteroides distasonis assessed as percent susceptible isolates after 48 hrs by agar dilution method; assay type: functional

C[C@@H](O)[C@H]1C(=O)N2C(C(=O)O)=C(SCCNC=N)C[C@H]12 [IMIPENEM ANHYDROUS]
Activity (Eubacterium sp. [1]): 100%
Activity (Bacteroides ovatus [2]): 95%
MIC50 (Anaerococcus prevotii [3]): 0.06 µg/mL (≈ 0.2 µM)
MIC90 (Anaerococcus prevotii [3]): 0.25 µg/mL (≈ 0.835 µM)
Activity (Schaalia odontolytica [4]): 0%
Activity [5]: 15%
Activity (Schaalia meyeri): 100%
MIC (Fusobacterium necrogenes): 0.02 µg/mL (≈ 0.0668 µM)
MIC50 (Schaalia odontolytica [6]): 0.06 µg/mL (≈ 0.2 µM)
MIC90 (Schaalia odontolytica [6]): 0.5 µg/mL (≈ 1.67 µM)
Activity (Bifidobacterium sp. [7]): 0%
Activity (Prevotella bivia): 0%
Activity (Finegoldia magna [8]): 100%
Activity (Actinomyces israelii [9]): 100%
MIC50 [10]: 0.5 µg/mL (≈ 1.67 µM)
MIC90 [10]: 4 µg/mL (≈ 13.4 µM)
Activity (Eubacterium sp. [11]): 0%
Activity (Anaerococcus prevotii [12]): 100%
Activity (Finegoldia magna [13]): 0%
Activity (Prevotella intermedia): 0%
Activity (Bifidobacterium sp. [14]): 100%
Activity (Anaerococcus prevotii [15]): 0%
Activity [16]: 4%
Activity [17]: 100%
Activity (Actinomyces naeslundii [18]): 100%
Activity [19]: 4%
MIC50 (Hoylesella oralis [20]): 0.06 µg/mL (≈ 0.2 µM)
MIC90 (Hoylesella oralis [20]): 0.5 µg/mL (≈ 1.67 µM)
MIC (Fusobacterium varium): 0.02 µg/mL (≈ 0.0668 µM)
MIC50 (Bacteroides fragilis [21]): 0.125 µg/mL (≈ 0.418 µM)
MIC90 (Bacteroides fragilis [21]): 1 µg/mL (≈ 3.34 µM)
Activity (Prevotella buccae [22]): 0%
Activity [23]: 100%
MIC50 [24]: 0.125 µg/mL (≈ 0.418 µM)
MIC90 [24]: 2 µg/mL (≈ 6.68 µM)
MIC50 (Prevotella buccae [25]): 0.06 µg/mL (≈ 0.2 µM)
MIC90 (Prevotella buccae [25]): 0.5 µg/mL (≈ 1.67 µM)
Activity (Phocaeicola vulgatus): 4%
Activity (Hoylesella oralis [26]): 100%
Activity [27]: 0%
Activity (Clostridioides difficile [28]): 8%
Activity (Bacteroides ovatus [29]): 4%
MIC50 (Parvimonas micra): 0.125 µg/mL (≈ 0.418 µM)
MIC90 (Parvimonas micra): 2 µg/mL (≈ 6.68 µM)
MIC (Fusobacterium nucleatum): 0.02 µg/mL (≈ 0.0668 µM)
MIC50 (Bifidobacterium sp. [30]): 0.06 µg/mL (≈ 0.2 µM)
MIC90 (Bifidobacterium sp. [30]): 0.5 µg/mL (≈ 1.67 µM)
Activity (Schaalia odontolytica [31]): 100%
Activity (Actinomyces israelii [32]): 0%
Activity (Bacteroides fragilis [33]): 98%
Activity [34]: 100%
MIC50 (Eggerthella lenta): 0.06 µg/mL (≈ 0.2 µM)
MIC90 (Eggerthella lenta): 0.5 µg/mL (≈ 1.67 µM)
MIC50 (Actinomyces naeslundii [35]): 0.06 µg/mL (≈ 0.2 µM)
MIC90 (Actinomyces naeslundii [35]): 0.5 µg/mL (≈ 1.67 µM)
MIC [36]: 0.02 µg/mL (≈ 0.0668 µM)
Activity (Bacteroides caccae): 4%
Activity (Clostridioides difficile [37]): 58%
Activity [38]: 95%
